Activity calls are given as the source filed them. The calls are words filed in the database; no cut-off is given here.
Tests used:
Format in all cases: functional, cell-based
[1] = molecular target: Trace amine-associated receptor 1 (Rattus norvegicus) (UniProt Q923Y9); test: Antagonist activity at rat TAAR1 expressed in HEK293 cells assessed as intracellular cAMP level at 10 uM after 1 hr
Method in brief: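 Stably rTAAR1-transfected HEK293 cells were harvested in Krebs-Ringer-Hepes buffer and incubated in it with 133 µM IBMX, 1 h at 37 °C. Test compound at 10 µM was given in competition with the agonist T1AM at 33 nM. Intracellular cAMP was read. At least three separate experiments, each in triplicate.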

[2] = molecular target: Trace amine-associated receptor 1 (Rattus norvegicus) (UniProt Q923Y9); test: Agonist activity at rat TAAR1 expressed in HEK293 cells assessed as intracellular cAMP level at <=10 uM after 1 hr
Method in brief: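 HEK293 cells stably transfected with rTAAR1 (empty pcDNA3 vector cells as control) were harvested in Krebs-Ringer-Hepes buffer (KRH), then incubated in KRH with 133 µM IBMX plus test compound, forskolin (10 µM) or vehicle (DMSO) for 1 h at 37 °C. Intracellular cAMP was read. Tested at 10 µM or below. At least three separate experiments, each in triplicate.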

[3] = molecular target: Trace amine-associated receptor 1 (Rattus norvegicus, UniProt Q923Y9); test: Agonist activity at rat TAAR1 expressed in HEK293 cells assessed as intracellular cAMP level
Trace amine-associated receptor 1, sequence (Q923Y9 whole entry): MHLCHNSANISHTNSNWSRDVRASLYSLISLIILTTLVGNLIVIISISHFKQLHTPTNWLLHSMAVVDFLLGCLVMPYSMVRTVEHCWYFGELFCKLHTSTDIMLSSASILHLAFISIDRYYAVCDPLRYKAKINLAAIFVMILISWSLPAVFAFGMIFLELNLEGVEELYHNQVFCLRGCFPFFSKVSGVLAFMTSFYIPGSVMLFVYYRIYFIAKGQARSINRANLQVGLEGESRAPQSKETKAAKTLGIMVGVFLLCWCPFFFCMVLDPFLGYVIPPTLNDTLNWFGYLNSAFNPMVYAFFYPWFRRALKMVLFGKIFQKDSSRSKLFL
Method in brief: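 HEK293 cells stably transfected with rat TAAR1, with empty pcDNA3 vector cells as control, were harvested in Krebs-Ringer-Hepes buffer. They were incubated in the same buffer with 133 µM IBMX plus test compound, 10 µM forskolin or DMSO vehicle for 1 h at 37 °C. Results are mean ± SEM of at least three separate experiments, each run in triplicate.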

Trace amine-associated receptor 1 (Rattus norvegicus), sequence (Q923Y9 whole entry, the tested form may be a part): as the sequence (Q923Y9 whole entry) above

Compound | Activity [1] | Activity [2] | EC50 [3] [µM]
CCCCc1oc2ccccc2c1C(=O)c1ccc(OCCN(CC)CC)c(I)c1 | inactive | – | –
CCCCc1oc2ccccc2c1C(=O)c1ccc(OCCN)cc1 | – | Active | –
CCCCc1oc2ccccc2c1C(=O)c1ccc(OCCN(CC)CC)cc1 | inactive | – | –
CCCCc1oc2ccccc2c1C(=O)c1ccc(OCCNCC)c(I)c1 | inactive | – | –
CCCCc1oc2ccccc2c1C(=O)c1ccc(OCCNCC)cc1 | – | Active | –
CCCCc1oc2ccccc2c1C(=O)c1cc(I)c(OCCNCC)c(I)c1 | inactive | – | –
CCCCc1oc2ccccc2c1C(=O)c1cc(I)c(OCCN)c(I)c1 | – | Active | 1
CCCCc1oc2ccccc2c1C(=O)c1ccc(OCCN)c(I)c1 | – | Active | –

From ChEMBL document CHEMBL1151799, “Trace amine-associated receptor 1 (TAAR1) is activated by amiodarone metabolites” (Bioorg Med Chem Lett, 2008)
